ChEMBL document CHEMBL1134652, “N-Methyl scan of somatostatin octapeptide agonists produces interesting effects on receptor subtype specificity” (J Med Chem, 2001)
Where a SMILES comes first, the peptide text is derived from it. Bridges are numbered along the chain shown (N, C = ends). [ ]: non-standard residue; d: D form. NMeY = CN[C@@H](Cc1ccc(O)cc1)C(=O)O; NMeT = CN[C@H](C(=O)O)[C@@H](C)O; NMeK = CN[C@@H](CCCCN)C(=O)O; NMeC = CN[C@@H](CS)C(=O)O

Tests used:
Rattus norvegicus = organism: Rattus norvegicus; experiment: in vitro Agonist activity (inhibition of growth hormone release) on cultured rat pituitary cells; assay type: functional, cell-based; conditions: Pituitary gland cell
How it was run: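 Anterior pituitary cells from adult male rats were dispersed with trypsin/DNase and cultured 4–5 days at about 200 000 cells/well. GH in the medium was measured by double-antibody RIA.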

[1] = target: Somatostatin receptor type 2 (Homo sapiens, UniProt P30874); experiment: Binding affinity was determined on cloned human somatostatin receptor-1 (hsst2)
How it was run: (§1)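 Membranes from CHO-K1 cells stably transfected with human sst1, sst2 or sst4 (calcium phosphate, G418 selection), resuspended in 10 mM Tris-HCl. Filtered on GF/C; nonspecific binding measured with 1.0 μM SRIF. Kd from concentration-dependent displacement.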

[2] = target: Somatostatin receptor type 1 (Homo sapiens, UniProt P30872); experiment: Binding affinity was determined on cloned human somatostatin receptor-1 (hsst1); how it was run: as §1
[3] = target: Somatostatin receptor type 3 (Homo sapiens, UniProt P32745); experiment: Binding affinity was determined on cloned human somatostatin receptor-1 (hsst3)
[4] = target: Somatostatin receptor type 5 (Homo sapiens, UniProt P35346); experiment: Binding affinity was determined on cloned human somatostatin receptor-1 (hsst5)
[5] = target: Somatostatin receptor type 4 (Homo sapiens, UniProt P31391); experiment: Binding affinity was determined on cloned human somatostatin receptor-1 (hsst4)
How it was run: as §1, with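 “Tris-HCl. Incubated 30 min at 37 °C with 0.05 nM [125I]Tyr11-SRIF (sst1, sst4) or [125I]MK-678 (sst2) in HEPES pH 7.4 with BSA, MgCl2 and protease inhibitors.” for “Tris-HCl.”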

Sequence of Somatostatin receptor type 2 (P30874 whole entry): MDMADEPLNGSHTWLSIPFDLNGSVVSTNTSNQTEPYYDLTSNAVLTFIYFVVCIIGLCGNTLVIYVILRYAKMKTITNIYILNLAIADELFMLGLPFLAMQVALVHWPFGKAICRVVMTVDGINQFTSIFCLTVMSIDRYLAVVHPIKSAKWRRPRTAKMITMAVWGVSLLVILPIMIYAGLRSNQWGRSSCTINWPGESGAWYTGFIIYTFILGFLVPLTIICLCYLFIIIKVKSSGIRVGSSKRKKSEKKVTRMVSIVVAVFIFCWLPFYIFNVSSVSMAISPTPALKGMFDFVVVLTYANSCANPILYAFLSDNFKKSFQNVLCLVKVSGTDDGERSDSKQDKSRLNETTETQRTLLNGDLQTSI
Sequence of Somatostatin receptor type 1 (P30872 whole entry): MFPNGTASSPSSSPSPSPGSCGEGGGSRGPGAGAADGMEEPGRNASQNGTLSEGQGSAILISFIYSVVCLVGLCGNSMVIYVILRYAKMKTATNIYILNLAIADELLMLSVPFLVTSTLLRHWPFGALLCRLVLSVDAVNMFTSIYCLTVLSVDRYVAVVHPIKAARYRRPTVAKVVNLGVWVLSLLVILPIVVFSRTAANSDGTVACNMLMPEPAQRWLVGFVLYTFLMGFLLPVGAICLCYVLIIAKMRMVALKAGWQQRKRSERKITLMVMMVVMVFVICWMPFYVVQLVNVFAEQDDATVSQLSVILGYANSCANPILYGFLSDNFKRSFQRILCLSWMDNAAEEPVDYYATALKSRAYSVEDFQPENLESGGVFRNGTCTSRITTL
Sequence of Somatostatin receptor type 4 (P31391 whole entry): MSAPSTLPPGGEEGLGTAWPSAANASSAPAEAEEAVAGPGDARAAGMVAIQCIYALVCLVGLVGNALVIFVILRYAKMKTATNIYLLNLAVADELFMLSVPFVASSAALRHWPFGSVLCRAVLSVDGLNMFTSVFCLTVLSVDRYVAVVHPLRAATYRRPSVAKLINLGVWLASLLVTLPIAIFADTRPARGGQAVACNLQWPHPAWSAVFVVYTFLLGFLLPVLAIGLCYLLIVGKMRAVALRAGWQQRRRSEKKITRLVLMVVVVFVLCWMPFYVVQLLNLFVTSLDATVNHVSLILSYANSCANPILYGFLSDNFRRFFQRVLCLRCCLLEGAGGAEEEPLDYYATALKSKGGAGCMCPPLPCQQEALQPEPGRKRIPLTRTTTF
Sequence of Somatostatin receptor type 5 (P35346 whole entry): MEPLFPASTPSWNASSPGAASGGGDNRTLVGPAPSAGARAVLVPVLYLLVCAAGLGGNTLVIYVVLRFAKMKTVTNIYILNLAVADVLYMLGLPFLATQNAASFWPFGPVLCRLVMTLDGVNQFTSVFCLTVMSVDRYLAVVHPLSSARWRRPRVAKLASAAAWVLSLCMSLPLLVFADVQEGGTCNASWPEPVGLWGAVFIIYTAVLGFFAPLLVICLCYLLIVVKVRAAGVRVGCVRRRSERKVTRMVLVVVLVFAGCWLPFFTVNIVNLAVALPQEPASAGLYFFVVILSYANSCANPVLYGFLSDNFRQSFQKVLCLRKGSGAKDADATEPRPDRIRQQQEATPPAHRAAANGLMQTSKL
Sequence of Somatostatin receptor type 3 (P32745 whole entry): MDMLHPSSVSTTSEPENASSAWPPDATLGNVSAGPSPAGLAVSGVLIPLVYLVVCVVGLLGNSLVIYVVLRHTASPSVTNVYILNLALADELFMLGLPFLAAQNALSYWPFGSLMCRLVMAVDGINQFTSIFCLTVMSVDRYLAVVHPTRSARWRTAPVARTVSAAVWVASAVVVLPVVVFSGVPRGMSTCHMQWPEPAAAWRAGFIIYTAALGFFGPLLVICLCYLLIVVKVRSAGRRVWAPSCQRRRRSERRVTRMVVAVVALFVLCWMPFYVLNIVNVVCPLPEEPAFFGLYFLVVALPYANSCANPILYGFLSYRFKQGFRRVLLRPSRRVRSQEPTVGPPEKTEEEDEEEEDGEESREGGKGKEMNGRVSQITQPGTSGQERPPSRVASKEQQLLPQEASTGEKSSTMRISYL

Row | SMILES | IC50 (Rattus norvegicus) [nM] | Kd [1] [nM] | other results
1 | C[C@@H](O)[C@@H]1NC(=O)[C@H](CCCCN)NC(=O)[C@@H](Cc2c[nH]c3ccccc23)NC(=O)[C@H](Cc2ccccc2)NC(=O)[C@@H](NC(=O)[C@H](N)Cc2ccccc2)CSSC[C@@H](C(=O)N(C)[C@H](C(N)=O)[C@@H](C)O)NC1=O | 28.8 |  | 
2 | C[C@@H](O)[C@H](NC(=O)[C@@H]1CSSC[C@H](N(C)C(=O)[C@H](N)Cc2ccccc2)C(=O)N[C@@H](Cc2ccccc2)C(=O)N[C@H](Cc2c[nH]c3ccccc23)C(=O)N[C@@H](CCCCN)C(=O)N[C@@H]([C@@H](C)O)C(=O)N1)C(N)=O | 0.36 |  | 
3 | CN[C@H](Cc1ccccc1)C(=O)N[C@H]1CSSC[C@@H](C(=O)N[C@H](C(N)=O)[C@@H](C)O)NC(=O)[C@H]([C@@H](C)O)NC(=O)[C@H](CCCCN)NC(=O)[C@@H](Cc2c[nH]c3ccccc23)NC(=O)[C@H](Cc2ccccc2)NC1=O |  | 1.03 | Kd [2]: 316 nM; Kd [3]: 17.9 nM; Kd [4]: 4.89 nM; Kd [5]: > 1000 nM
4 | C[C@@H](O)[C@H](NC(=O)[C@@H]1CSSC[C@H](NC(=O)[C@H](N)Cc2ccccc2)C(=O)N[C@@H](Cc2ccccc2)C(=O)N[C@H](Cc2c[nH]c3ccccc23)C(=O)N[C@@H](CCCCN)C(=O)N[C@@H]([C@@H](C)O)C(=O)N1)C(N)=O | 0.16 |  | 
5 | C[C@@H](O)[C@H](NC(=O)[C@@H]1CSSC[C@H](NC(=O)[C@@H](N)Cc2ccc(O)cc2)C(=O)N[C@@H](Cc2ccccc2)C(=O)N[C@H](Cc2c[nH]c3ccccc23)C(=O)N[C@@H](CCCCN)C(=O)N[C@@H]([C@@H](C)O)C(=O)N1)C(N)=O (H-YCF[dW]KTCT-NH2; disulfide 2-7) | 1.11 |  | 
6 | C[C@@H](O)[C@H](NC(=O)[C@@H]1CSSC[C@H](NC(=O)[C@@H](N)Cc2ccc(O)cc2)C(=O)N[C@@H](Cc2ccccc2)C(=O)N[C@H](Cc2c[nH]c3ccccc23)C(=O)N[C@@H](CCCCN)C(=O)N[C@@H]([C@@H](C)O)C(=O)N1C)C(N)=O (H-YCF[dW]KT[NMeC]T-NH2; disulfide 2-7) |  | 56.2 | 
7 | C[C@@H](O)[C@H](NC(=O)[C@@H]1CSSC[C@H](NC(=O)[C@@H](N)Cc2ccc(O)cc2)C(=O)N[C@@H](Cc2ccccc2)C(=O)N[C@H](Cc2c[nH]c3ccccc23)C(=O)N[C@@H](CCCCN)C(=O)N(C)[C@@H]([C@@H](C)O)C(=O)N1)C(N)=O (H-YCF[dW]K[NMeT]CT-NH2; disulfide 2-7) |  |  | Kd [5]: 1000 nM
8 | C[C@@H](O)[C@H](NC(=O)[C@@H]1CSSC[C@H](NC(=O)[C@@H](N)Cc2ccc(O)cc2)C(=O)N[C@@H](Cc2ccccc2)C(=O)N[C@H](Cc2c[nH]c3ccccc23)C(=O)N(C)[C@@H](CCCCN)C(=O)N[C@@H]([C@@H](C)O)C(=O)N1)C(N)=O (H-YCF[dW][NMeK]TCT-NH2; disulfide 2-7) | 27.4 |  | 
9 | CN[C@@H](Cc1ccc(O)cc1)C(=O)N[C@H]1CSSC[C@@H](C(=O)N[C@H](C(N)=O)[C@@H](C)O)NC(=O)[C@H]([C@@H](C)O)NC(=O)[C@H](CCCCN)NC(=O)[C@@H](Cc2c[nH]c3ccccc23)NC(=O)[C@H](Cc2ccccc2)NC1=O (H-[NMeY]CF[dW]KTCT-NH2; disulfide 2-7) |  | 9.74 | Kd [2]: 811 nM
